assay: Toxicity liver stage against HepG2, at 10uM; assay type: cell-based; parameters: test concentration 10 uM, cell line HepG2-A16-CD81EGFP; conditions: human, HepG2-A16-CD81EGFP cells; read-out: INHIBITION
Outline: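 Uninfected HepG2-A16-CD81EGFP cells, 3 × 10^3 per well, 1536-well, plated on prespotted compound at 10 μM final, parasite-free screening media added to match infected plates; puromycin 10 μM positive, DMSO 0.5% negative; run in parallel with 48 h PbLuc assay at 37 °C, 5% CO2; viability by CellTiter-Glo luminescence, normalized to controls.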

Structure (SMILES)	cytotoxicity at 10 µM [%]
CN(C)C(=O)Cc1ccc(NC(=O)NC2CC2)cc1	6.13
CCN(CCNS(=O)(=O)N1CCOCC1)C(=O)OC(C)(C)C	19.9
CC(C)NC(=O)N1CCC[C@H]1C(=O)NCCCc1cnn(C)c1	0.00333
Cn1ncc2c(=O)[nH]c(CN3CCCC3c3cccc(F)c3)nc21 (stereo not given)	-9.14
Cc1nccn1-c1ccc(CNC(=O)c2ccc[nH]2)cn1	-14.2
CC(C)Cc1nc(CN2CCC3(CCCO3)CCC2=O)no1 (stereo not given)	1.95
Cc1cccc(COC[C@]23COC[C@H]2CN(c2ncccn2)C3)n1	-76.2
Cc1cc(NC(=O)Cn2cc(C#N)c(=O)c3cc(Br)ccc32)no1	16.5
CN(Cc1ccc2nsnc2c1)CC1(O)CNCCOC1 (stereo not given)	-5.03
CCn1ccnc1CN1CCCN(C(=O)Cn2nc(C)cc2C)CC1	-0.505
CCc1cccc(OC2CN(C(=O)[C@@H](N)CCSC)C2)c1	0.684
O=C(c1ccccc1F)N1CCCn2c(CN3CCCCC3)nnc2C1	-71.5
O=C(CC1CC1)N1Cc2nccn2CC(COc2cccnc2)C1 (stereo not given)	5.09
CCOCC(=O)N1CCC(C2CCN(Cc3ccc(Cl)cc3)C2)CC1 (stereo not given)	-9.15
CSCCC(=O)N1C[C@H](Nc2ccnc(C)n2)[C@@H](C(C)C)C1	-1.13
c1ccc(O[C@@H]2CC[C@H]3[C@H]2OCCN3Cc2ccsc2)nc1	1.24
CNS(=O)(=O)CCn1cc(-c2ccc(NC(C)=O)cc2)nn1	-4.5
CN(CC(=O)Nc1nc2c(s1)CCCCCC2)C(=O)c1ccco1	37.9
CN1CCC(c2cncc(C(=O)NCc3ccc(F)cc3)n2)CC1	-8.11
O=C([C@@H]1Cc2[nH]cnc2CN1CC1CC1)N1CCCC1	2.5
CCc1nc(CN(C)C2CCN(Cc3cnc(C)cn3)C2)no1 (stereo not given)	4.23
Cc1cc(N2CCSCC2)ccc1NC(=O)N(CCO)C1CC1	-10.1

Structure (SMILES)	cytotoxicity at 10 µM [%]
CCc1nc(C2CCCN2C(=O)c2ccoc2C)no1 (stereo not given)	-11.6
Cc1cc(CN2CCC(c3cc(Cc4ccccc4)n[nH]3)CC2)[nH]n1	7.54
CCOCC1CN(C(=O)c2ccco2)Cc2nn(C)cc21 (stereo not given)	3.86
CN1CC(=O)N(c2cccnc2)CC12CCN(C(=O)c1cccn1C)C2 (stereo not given)	1.14
COCCN1CC(C(=O)NCc2ccnc(-n3cccn3)c2)CC1=O (stereo not given)	-5.07
O=C1CN(C(=O)CN(CC2CCC2)CC(F)(F)F)CCN1	0.821
O=c1cc(N2CCCCC2)cnn1Cc1noc(C2CCCO2)n1 (stereo not given)	-47.1
Cn1cc(N2CCN(c3ccc(C#N)cc3Br)CC2=O)cn1	-5.48
Cc1nnc(NC(=O)N2CCN(Cc3ccc(F)cc3)C(=O)C2)s1	-0.392
Cc1cnccc1N1CCN(C(=O)CCCN2CCCCC2)CC1	0.0879
COc1cccc2c1ccn2CCC(=O)N1CCC(C(=O)O)CC1	7.08
O=C([C@H]1C[C@H]2OCC[C@H]2N(CCc2ccccc2)C1)N1CCCO1	-72.8
Cc1cc2n(n1)CCN(c1nc(N)nc3c1CCNCC3)C2	7.04
Cc1nc(CN2CC(CO)Oc3ccccc32)sc1C (stereo not given)	0.918
COCCCNC(=O)N1CCN(C(=O)c2nsc3ccc(C)cc23)CC1	12.3
CCCc1cc(C(=O)NC(c2ccccc2)c2n[nH]c(C)n2)[nH]n1 (stereo not given)	2.99
O=c1cc(CN2CCC(CCc3ccc(O)cc3)CC2)[nH]c(=O)[nH]1	-0.885
Cc1cnc(CN(C)C2CCN(Cc3nnc(C4CC4)o3)C2)o1 (stereo not given)	5.25
CN(Cc1ccncc1)C(=O)Nc1cnn(CC(N)=O)c1	-3.07
CN(Cc1nc2c(cnn2C)c(=O)[nH]1)Cc1ccccc1Cl	-5.82
CCn1ncnc1C(C)Nc1cc(C2CC2)ncn1 (stereo not given)	2.33
Cc1sc(Br)cc1S(=O)(=O)NCCN	-6.69

Structure (SMILES)	cytotoxicity at 10 µM [%]
CC1CCCCN1S(=O)(=O)NCCNC(=O)c1ncccc1O (stereo not given)	2.34
Cn1cc(N2CC[C@@H]3CN(Cc4ccncc4)C[C@H]3C2=O)cn1	-103
CC1(C)CCN(Cc2ccccc2-c2nc(C(C)(C)C)cc(=O)[nH]2)C1	-39.9
N#Cc1ccc(F)c(CN2CCc3sccc3C2)c1	-3.09
Cc1ccsc1-c1nccn1CCN1CCCOC1=O	-4.68
Cn1ccnc1CN1CCC2(CC1)CC(Nc1ccccn1)CO2 (stereo not given)	-7.97
CC(C)Nc1oc(-c2ccc(S(=O)(=O)N(C)C)o2)nc1C#N	-11.6
CN1CCN(C(=O)Cc2ccsc2)Cc2cccnc21	-1.16
CS(=O)(=O)N1CCN(C(=O)C2CSCCC(=O)N2)CC1 (stereo not given)	0.565
NC(=O)NC(=O)CCSCc1cc(F)cc2cccnc12	1.88
CCc1noc(C(C)N2CCN(Cc3nc(C)c(C)o3)CC2)n1 (stereo not given)	-1.71
CCCC(=O)N(CCN1CCOCC1)c1nc2c(OC)ccc(C)c2s1	-5.02
CCCN1CCCn2nc(CNS(=O)(=O)c3ccc(F)cc3)cc2C1	-8.57
CC(Nc1ccc(F)cc1)c1nnnn1-c1ccccc1 (stereo not given)	1.81
NCCCC(=O)N1CCC2(CC1)CN(C(=O)c1ccc(Cl)cc1)CCO2	6.83
CC(C)(C)NC(=O)CNc1ncc(Br)cn1	2.96
CCc1ccc(C(COC)NC(=O)c2ccc(C(N)=O)cc2)o1 (stereo not given)	-2.65
O=C(c1ccc2[nH]ccc2c1)N1CCCSCC1CN1CCCC1 (stereo not given)	9.4
COc1cccc(CC(=O)N2CC[C@@H]3CN(C)S(=O)(=O)[C@@H]3CC2)c1	-2.36
CN(C)C(=O)NCc1ncn2c1CN(Cc1ccco1)CCC2	8.22
Cc1cccc(=O)n1CCCNc1nc(N(C)C)nc2c1CCNCC2	-10.2
O=C(N[C@@H]1CN(C2CCCC2)C[C@@H]2CCCO[C@@H]21)c1cnccn1	-1.58

Structure (SMILES)	cytotoxicity at 10 µM [%]
CC(C1CC1)N(C)C(=O)CCn1cccn1 (stereo not given)	-2.37
O=C(C1CCN(c2nc3nc[nH]c(=O)c3s2)CC1)N1CCCCC1	-5.55
Cc1cnn(CC(C)NCc2nc(-c3cccs3)no2)c1 (stereo not given)	-7.64
Cc1csc(CNc2nc3c(s2)c(C)nn3C)n1	-109
COc1ccc(CNC(=O)Nc2ccc(CN3CCOC3=O)cc2)cc1	-1.44
O=C(Nc1ccc(-c2ccn[nH]2)cc1)C1CCCN(Cc2ccoc2)C1 (stereo not given)	-0.16
c1cncc(-c2nnc([C@H]3CCN(CC4CCCCC4)C3)o2)c1	-6.72
CCn1nc2c(cc1=O)CN(Cc1ccc(-n3cccn3)cc1)CC2	-134
FC(F)CN1CCC(NCCc2ccc(-n3cccn3)cc2)CC1	14.5
CC(C)c1nnc(CN2CC(n3cccn3)C2)o1	-149
COc1cccc(CN2CC[C@H](NC(C)=O)[C@@H](O)CC2)c1F	-8.63
COCCN(Cc1nccs1)C(=O)c1cc(-c2ccc(C)o2)n[nH]1	6.23
COc1ccc(-c2n[nH]cc2CN2CCSCC2)c(OC)c1	6.4
CC(C)(C)c1cc(CN2CCOCC(O)C2)n[nH]1 (stereo not given)	-3.89
CCn1nc(C)c(CCNC(=O)c2cccc(-n3cccn3)c2)c1C	-12.9
CC(C)c1noc(-c2ccc(N(C)C3CCOCC3)nc2)n1	-17.6
COCc1nc(Cn2ncn3cccc3c2=O)no1	-8.98
Cc1ccc(CN2CCN(C(=O)c3ccccc3O)C(C)C2=O)cc1 (stereo not given)	6.31
Fc1cccc(-c2noc3c2CN(Cc2cncn2C2CC2)CC3)c1	-1.24
CN(C)CC(=O)NC1CC(C)(C)Cc2nc(C(C)(C)C)ncc21 (stereo not given)	-13.4
c1cncc(COCC2CN(Cc3ccco3)Cc3nccn3C2)c1 (stereo not given)	-157
CCC(=O)Nc1nnc(CCCOc2ccccc2)s1	-0.834

Structure (SMILES)	cytotoxicity at 10 µM [%]
Cn1ncc2c(=O)[nH]c(CN3CCC(Cc4ccccc4)CC3)nc21	-2.28
CC(NC(=O)CN1CCN(c2cccc(Cl)c2)CC1)c1ccco1 (stereo not given)	-11.1
CN(C(=O)Nc1ccncc1)C1CCN(c2ccc(Cl)cc2)CC1	1.44
O=C(c1nc(Cc2c[nH]c3ccccc23)no1)N1CCCC1	7.76
CC(C)C(=O)NCCC(=O)N1CCN(c2ccccn2)CC1	-6.13
CN1CCC(N2CCC(CN(Cc3ccncc3)C3CCC3)CC2)CC1	-7.19
CCOC(=O)N1CCN(CC(=O)Nc2nnc(CC)s2)CC1	-8.94
CCN(CC)S(=O)(=O)c1cccc(C(=O)N(C)Cc2ccsc2)c1	-6.8
CC[C@H]1COCCN1C(=O)CCCn1nnc(-c2ccc(F)cc2)n1	13.4
CN(C)C[C@@H]1CN(C2CCN(c3ccc(Cl)cc3)CC2)C[C@@H]1CO	-9.14
CN(C)c1cccc(C(=O)N2CCCc3cc(OC(F)(F)F)ccc32)c1	-44.4
CN1C(=O)CO[C@H](c2ccc(NC(=O)Nc3ccccc3)cc2)[C@H]1CO	-1.63
Cc1noc([C@@H]2C[C@H]3CN(CC4CCOCC4)C[C@H]3O2)n1	-137
O=C(O)c1cc2c(nc1-c1cncnc1)CCN(C1CCOC1)CC2 (stereo not given)	-1.61
O=C(CCN1C(=O)CCC1=O)NCC1(c2c(F)cccc2F)CCCC1	-9.47
Cc1c(CS(C)(=O)=O)cccc1NCCCC1CCCC1	17.5
O=c1[nH]cnc2c1CCN(S(=O)(=O)c1ccc(OC(F)(F)F)cc1)C2	1.61
COc1ccc2c(c1)OCC(CNC1CCc3nc(C)nn3C1)=C2 (stereo not given)	1.84
Cc1cccn2c(CC(=O)N3CCC(Oc4ncccn4)CC3)cnc12	6.78
O=C(O)C(c1ccc2c(c1)OCCO2)N1CCC(N2CCOCC2)CC1 (stereo not given)	-0.809
Cc1cc(C(F)(F)F)nc(CCNc2nc(C)nc3c2cnn3C)n1	4.79
CCCn1cc(NC(=O)c2ccc(NC(=O)NC3CC3)cc2)ccc1=O	1.93
